The source made the active and inactive calls. No cut-off for these calls is given here.
How the values were obtained:
[1] = target: T1, Cysteinyl leukotriene receptor 1 (Cavia porcellus) (UniProt Q2NNR5); assay: (§1) Inhibition of leukotriene D4 induced bronchoconstriction in anesthetized guinea pigs after intravenous administration at a dose of 10 mg/kg; type: functional, organism-based; design: dose 10 mg/kg
T1 sequence (whole entry): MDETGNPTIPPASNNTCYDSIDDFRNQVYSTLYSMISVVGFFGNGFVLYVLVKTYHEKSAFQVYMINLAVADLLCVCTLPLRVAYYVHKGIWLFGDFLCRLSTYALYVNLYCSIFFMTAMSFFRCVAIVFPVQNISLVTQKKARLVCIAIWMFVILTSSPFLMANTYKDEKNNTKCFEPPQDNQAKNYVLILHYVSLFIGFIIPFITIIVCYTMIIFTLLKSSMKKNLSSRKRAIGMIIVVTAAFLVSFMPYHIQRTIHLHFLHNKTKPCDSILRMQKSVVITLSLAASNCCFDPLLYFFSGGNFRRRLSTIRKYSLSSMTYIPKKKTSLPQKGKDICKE
Method in brief: (§2)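 Male Hartley guinea pigs, 400–600 g, urethane 2 g/kg ip, jugular cannula, propranolol 0.1 mg/kg iv 5 min before challenge, succinylcholine 1.2 mg/kg iv, ventilated. Vehicle or drug iv 30 s before LTD4 25 µg/kg iv; tracheal pressure change.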

[2] = tested on: Cysteinyl leukotriene receptor (Cavia porcellus); assay: Inhibitory activity of compound to block binding of radiolabeled leukotriene D4 to receptor sites in homogenized guinea pig lung at 10 uM
Rattus norvegicus = species: Rattus norvegicus; assay: Inhibitory activity to inhibit Inophore-induced arachidonic acid metabolism (inhibition of LTB4 formation) in rat; Inactive = no significant inhibition at a concentration of 100 uM; type: functional, organism-based
Method in brief: (§3)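 Rat peritoneal macrophages adhered 90 min at 37 °C, labeled with [14C]arachidonic acid 90 min, washed. Compound 30 min at 37 °C, then A23187 0.5 µM for 20 min. LTB4 and PGE2 in medium by radioimmunoassay.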

[3] = Inhibitory activity to inhibit Inophore-induced arachidonic acid metabolism (inhibition of PGE-2 formation) in rat; type: functional; method in brief: as §3
Cavia porcellus [4] = assay: Inhibition of leukotriene D4 induced bronchoconstriction in anesthetized guinea pigs after intravenous administration at a dose of 1 mg/kg; type: functional
[5] = tested on: Cysteinyl leukotriene receptor (Cavia porcellus); assay: Inhibitory activity to block binding of [3H]leukotriene D4 to LTD4 receptor sites in homogenized guinea pig lung at 10 uM
Cavia porcellus [6] = species: Cavia porcellus; assay: In vitro activity to inhibit SRS-A induced contraction of guinea pig ileum
[7] = target: T2, Cysteinyl leukotriene receptor 1 (Cavia porcellus, UniProt Q2NNR5); assay: In vitro activity to inhibit binding of [3H]- leukotriene D4 to receptor sites in guinea pig lung membrane; type: cell membranes
T2 sequence (Q2NNR5 whole entry): T1 sequence (whole entry)
Method in brief: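 Lung from male Hartley guinea pigs (400–500 g), homogenized in sucrose/Tris pH 7.5 with protease inhibitors; 30000g membrane pellet in 10 mM PIPES pH 7.5, 50 mM NaCl. Binding: Tyrode, 0.1% BSA, 1 mM glycine, 1 mM cysteine, 3.5 nM [3H]LTD4, 100–200 µg protein, 20 °C, 30 min; glass-fiber filtration. Nonspecific with 10^-6 M LTD4. Triplicate screen at 10 µM; IC50 by linear regression.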

Cavia porcellus [8] = assay: In vivo guinea pig bronchoconstriction against leukotriene C4 when administered a compound dose (mg/kg) intravenously; type: functional; conditions: Lung, iv, read-out: ID50 (the source's name)
Cavia porcellus [9] = species: Cavia porcellus; assay: In vitro activity to inhibit leukotriene D4 induced contraction of guinea pig trachea; type: functional; conditions: read-out: pA2 (converted)
Method in brief: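 Guinea pig tracheal smooth muscle contracted by LTD4; pA2 and Schild slope reported.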

Cavia porcellus [10] = assay: In vivo guinea pig bronchoconstriction against leukotriene D4 when administered a compound dose (mg/kg) intravenously; type: functional; conditions: Lung, iv, read-out: ID50 (the source's name); method in brief: as §2
Cavia porcellus [11] = assay: (§4) Inhibition of leukotriene D4 induced bronchoconstriction in anesthetized guinea pigs after aerosol administration as 1% solution; type: functional, organism-based
Method in brief: (§5)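 Guinea pigs given propranolol 0.1 mg/kg iv 5 min before 5-min ultrasonic nebulizer exposure to aqueous, NaOH-neutralized drug (% w/v) or distilled water, breathing spontaneously. LTD4 50 µg/kg iv 30 s after exposure; tracheal pressure change.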

Cavia porcellus [12] = assay: Activity against histamine induced bronchoconstriction in guinea pig, no significant inhibition when compound dose (10 mg/kg) given intravenously; Not active.; type: functional, organism-based
Cavia porcellus [13] = assay: Inhibitory activity to inhibit arachidonic acid induced bronchoconstriction (when administered at a concentration of 1%, by aerosol); Not active; type: functional, organism-based
Cavia porcellus [14] = assay: Duration of action of leukotriene E4 as time for inhibition to decrease to 40%, compound administered at a concentration of 1%,for 5 min by aerosol; type: ADME, organism-based; conditions: guinea pig, in vivo, inhaled_or_intranasal
Method in brief: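 Aerosol guinea pig bronchoconstriction with LTE4 challenge; drug given as 1% nebulized solution for 5 min. Duration taken as time for inhibition to fall to 40%.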

Cavia porcellus [15] = assay: In vivo guinea pig bronchoconstriction against leukotriene B4 (when administered at a concentration of 1%, by aerosol); Not active; conditions: Lung
Cavia porcellus [16] = assay: as §1; type: functional; method in brief: as §2
Cavia porcellus [17] = assay: Activity against platelet activating factor in guinea pig, no significant inhibition when compound dose (10 mg/kg) given intravenously; Not active.; type: functional, organism-based
Cavia porcellus [18] = species: Cavia porcellus; assay: In vitro activity to inhibit SRS-A induced contraction of guinea pig ileum; remark: listed apart in the source
Cavia porcellus [19] = assay: Duration of action of leukotriene E4 as time for inhibition to decrease to 40%, compound was administered at a dose of 10 mg/kg; type: ADME, organism-based; design: dose 10 mg/kg; conditions: guinea pig, in vivo
Method in brief: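 Intravenous guinea pig bronchoconstriction with LTE4 challenge; drug 10 mg/kg iv. Duration taken as time for inhibition to fall to 40%.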

Cavia porcellus [20] = assay: Time taken for inhibition of antigen induced bronchoconstriction in guinea pig to decrease to 40%, compound administered at a concentration of 1%, for 5 min by aerosol; type: organism-based; conditions: in vivo, inhaled_or_intranasal
Method in brief: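 Aerosol guinea pig bronchoconstriction with antigen challenge; drug given as 1% nebulized solution for 5 min. Duration taken as time for inhibition to fall to 40%.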

Cavia porcellus [21] = assay: as §4; type: functional; method in brief: as §5
Cavia porcellus [22] = assay: Duration of action of leukotriene D4 as time for inhibition to decrease to 40%, when compound was administered at a concentration of 1%, for 5 min by aerosol; type: ADME, organism-based; conditions: guinea pig, in vivo, inhaled_or_intranasal
Method in brief: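 Aerosol guinea pig bronchoconstriction with LTD4 challenge; drug given as 1% nebulized solution for 5 min. Duration taken as time for inhibition to fall to 40%.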

Cavia porcellus [23] = assay: In vivo guinea pig bronchoconstriction against leukotriene E4 when administered a compound dose(mg/kg) intravenously; type: functional; conditions: Lung, iv, read-out: ID50 (the source's name)
Cavia porcellus [24] = assay: Activity against histamine induced bronchoconstriction in guinea pig (when administered at a concentration of 1%, by aerosol); Not active; type: functional, organism-based
[25] = target: Dual specificity calcium/calmodulin-dependent 3',5'-cyclic nucleotide phosphodiesterase 1A (Bos taurus, UniProt P14100); assay: Inhibition of bovine heart Phosphodiesterase 1A
Cavia porcellus [26] = assay: In vivo guinea pig bronchoconstriction against leukotriene C4 when administered at a concentration of 1%, by aerosol; NS means no significant inhibition.; type: functional, organism-based; conditions: Lung
Cavia porcellus [27] = assay: Inhibition of leukotriene D4 induced bronchoconstriction in anesthetized guinea pigs after intravenous administration; type: functional; conditions: read-out: ID50 (the source's name); method in brief: as §2
Cavia porcellus [28] = assay: Duration of action of leukotriene D4 as time for inhibition to decrease to 40%, compound was administered at a dose of 10 mg/kg; type: ADME, organism-based; design: dose 10 mg/kg; conditions: guinea pig, in vivo
Method in brief: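 Intravenous guinea pig bronchoconstriction with LTD4 challenge; drug 10 mg/kg iv. Duration taken as time for inhibition to fall to 40%.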

Cavia porcellus [29] = assay: Activity against platelet activating factor in guinea pig (when administered at a concentration of 1%, by aerosol); Not active; type: functional, organism-based

Chain of Dual specificity calcium/calmodulin-dependent 3',5'-cyclic nucleotide phosphodiesterase 1A (P14100 whole entry): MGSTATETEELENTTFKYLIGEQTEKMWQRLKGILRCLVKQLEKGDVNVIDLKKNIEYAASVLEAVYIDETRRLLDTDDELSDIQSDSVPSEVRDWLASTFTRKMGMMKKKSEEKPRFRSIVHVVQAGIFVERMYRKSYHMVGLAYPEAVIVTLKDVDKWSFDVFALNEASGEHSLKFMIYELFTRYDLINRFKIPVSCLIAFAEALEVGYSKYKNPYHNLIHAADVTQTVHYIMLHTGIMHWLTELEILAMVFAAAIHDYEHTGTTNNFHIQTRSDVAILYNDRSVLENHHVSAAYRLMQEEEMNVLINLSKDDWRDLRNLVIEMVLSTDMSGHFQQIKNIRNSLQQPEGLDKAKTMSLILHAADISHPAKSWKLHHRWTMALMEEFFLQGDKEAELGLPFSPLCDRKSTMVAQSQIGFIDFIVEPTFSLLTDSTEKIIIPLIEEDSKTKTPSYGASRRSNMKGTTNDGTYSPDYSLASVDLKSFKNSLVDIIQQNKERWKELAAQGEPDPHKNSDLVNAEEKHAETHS

`CCCc1c(O)c(C(C)=O)cc(O)c1OCCCCCOc1cc2c(cc1C(C)=O)CCC(C(=O)O)O2` (stereo not drawn) showed an inhibition [1] of 0% and an Inhibition [2] of 0%.

With `O=C(O)c1ccc(OCCn2ccnc2)cc1` [DAZOXIBEN] the IC50 (Rattus norvegicus) was “Not Active” and the IC50 [3] was 10 µM.

With `CCCc1c(OCCCCCOc2cc3c(cc2C(C)=O)CCC(c2nnn[nH]2)O3)ccc(C(C)=O)c1O` (stereo not drawn) the inhibition in vivo at 1 mg/kg (Cavia porcellus [4]) was 0% and the inhibition [5] was 60%.

`CCCc1c(OCCCCCOc2cc3c(cc2C(C)=O)CC[C@@H](C(=O)O)O3)ccc(C(C)=O)c1O` gave an IC50 (Cavia porcellus [6]) of 0.06 µM, an IC50 [7] of 5 µM and an ED50 (Cavia porcellus [8]) of 4 mg/kg. The Kb (Cavia porcellus [9]) was 0.631 µM and the ED50 (Cavia porcellus [10]) was 3 mg/kg.

With `CCCc1c(OCC(O)COc2ccc3c(=O)cc(C(=O)O)oc3c2CCC)ccc(C(C)=O)c1O` (stereo not drawn) [FPL-55712] the IC50 (Cavia porcellus [11]) was 0.5 % conc, the inhibition (Cavia porcellus [12]) was “inactive” and the inhibition (Cavia porcellus [13]) was “inactive”. For the same compound, the Duration (Cavia porcellus [14]) was 50 min, the inhibition (Cavia porcellus [15]) was “inactive” and the inhibition in vivo at 10 mg/kg (Cavia porcellus [16]) was 92%. The ED50 (Cavia porcellus [8]) was 6 mg/kg, the inhibition (Cavia porcellus [17]) was “inactive” and the IC50 (Cavia porcellus [18]) was 0.05 µM. It also gave a Duration (Cavia porcellus [19]) of 6 min, a Duration (Cavia porcellus [20]) of 270 min and a Kb (Cavia porcellus [9]) of 1 µM. For the same compound, the Inhibition (Cavia porcellus [21]) was 64%, the Duration (Cavia porcellus [22]) was 60 min and the ED50 (Cavia porcellus [23]) was 1 mg/kg. For the same compound, the inhibition (Cavia porcellus [24]) was “inactive”, the IC50 [25] was 40 µM and the ED50 (Cavia porcellus [10]) was 2 mg/kg. The inhibition (Cavia porcellus [26]) was “inactive”, the ED50 (Cavia porcellus [27]) was 2 mg/kg and the Duration (Cavia porcellus [28]) was 6 min. For the same compound, the inhibition (Cavia porcellus [29]) was “inactive”.

Reference: ChEMBL document CHEMBL1124636, “3,4-Dihydro-2H-1-benzopyran-2-carboxylic acids and related compounds as leukotriene antagonists” (J Med Chem, 1989)
